# This is a sample that favours compounds with a hit; in the whole collection about 1.7% have one here.
# HTR2A ag = activates the mouse 5-HT2A serotonin receptor | CHO-K1 mHTR2A beta-arrestin complementation, luminescence; percent of 30 µM serotonin response | activation, % at 7.6 µM | hit rate 0.66% among 360,000;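 active = activation above a run cutoff, the mean activation of all tested compounds plus 3 SD, cut at about 14% in these data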;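 note: 0% = plate median of compound wells and 100% = 30 µM serotonin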
# PP5 inh = PP5 (human) phosphatase inhibition; purified PP5c, OMFP substrate fluorescence; inhibition, % at 6.7 µM; hit rate 0.18% among 320,000; AID 1987;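 active = inhibition above the campaign's mean inhibition across all tested compounds plus 3 SD, cut at about 9.5% in these data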;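 note: 0% = DMSO only and 100% = 100 µM cantharidin control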
# JMJD2C inh = inhibitors of human GASC-1 (JMJD2C) demethylase; Q9H3R0; GST-JMJD2C(1-420) H3K9me3 demethylation, DELFIA europium; inhibition, % at 2.35 µM; hit rate 0.069% among 330,000; AID 2099;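 active = more than half of a compound's replicate wells show inhibition beyond 50%, single wells judged on their own value; inconclusive = some, but no more than half, of replicates pass 50% inhibition; inactive = no replicate passes 50% inhibition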;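 note: signal counts dimethyl H3K9 product captured on neutravidin plate; 0% = median of DMSO wells and 100% = 0.3 times that DMSO median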
# T cell modulator = T cell immune modulators affecting CD8 T cell-vesicle binding; 2C CD8+ T cell-vesicle binding, flow cytometry; active compounds read low; response (vesicle binding), % at 7 µM; hit rate 0.068% among 330,000; AID 2052;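 active = response, share of CD8 T cells binding vesicles, and their 90th percentile fluorescence all below set limits, cut at about 80% in these data, passing the limit was not always enough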;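 note: values below 100% mean blocked vesicle binding to the CD8+ T cells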
#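 Also added: QL9-peptide-loaded Drosophila micro-vesicles bearing Ld, ICAM-1 and B7-1; Test system: purified 2C TCR transgenic mouse naive CD8+ T cells; Measured by: cytometric PE anti-B7-1 and Alexa647 anti-CD8 signals after 1% paraformaldehyde fixation; Timing: binding step 1.5 h, 37 °C, antibody labelling 20 min, ice.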
# PP1 inh = blocks human PP1-alpha phosphatase, a PP5 counter-screen; purified PP1alpha, OMFP fluorescence; inhibition, % at 6.7 µM; hit rate 0.9% among 320,000;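 active = inhibition above the mean inhibition of all tested compounds plus 3 SD, computed separately for each screening campaign, cut at about 15% in these data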
# Target sequence (P62136 whole entry, looked up): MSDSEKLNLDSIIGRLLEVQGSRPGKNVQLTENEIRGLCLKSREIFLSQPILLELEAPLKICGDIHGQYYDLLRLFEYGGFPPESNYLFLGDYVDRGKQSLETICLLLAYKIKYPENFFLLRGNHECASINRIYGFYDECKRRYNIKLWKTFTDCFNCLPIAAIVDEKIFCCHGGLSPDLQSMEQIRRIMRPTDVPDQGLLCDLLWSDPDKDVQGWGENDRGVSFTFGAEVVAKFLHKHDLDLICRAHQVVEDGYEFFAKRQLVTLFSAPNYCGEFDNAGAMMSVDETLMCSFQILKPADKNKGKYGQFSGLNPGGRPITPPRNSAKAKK
# Active calls of the source: *; i = inactive; ? = inconclusive; nt = no result given; ! = not confirmed by another sample.
SMILES,HTR2A ag,PP5 inh,JMJD2C inh,T cell modulator,PP1 inh
Cc1ccc(S(=O)(=O)Nc2ccc(C(=O)NCCCN3CCOCC3)cc2)cc1[N+](=O)[O-],-5,0,-3,418,-4
Fc1ccc(Nc2nc(N/N=C/c3ccco3)nc(N3CCCCC3)n2)cc1,-10,1,-11,351,4
CC(=O)c1sc2nc(-c3ccccc3)cc(C)c2c1N,1,2,-20,328,1
Cc1ccc(C)c(NC(=O)C(OC(=O)c2cc[n+]([O-])cc2)c2ccccc2)c1 (configuration not stated),4,nt,nt,nt,nt
c1ccc(COc2ccc(OCCN3CCCC3)cc2)cc1,8,3,10,332,5
COc1cccc(/C=C2\SC(=O)N(CCC(=O)NNC(=O)c3ccccc3Cl)C2=O)c1,0,0,4,10*,-1
COC[C@@H]1CCCN1[C@H]1CS(=O)(=O)N[C@@H]1COCc1ccccc1,0,nt,nt,nt,nt
O=c1oc2c(O)c(O)cc3c(=O)oc4c(O)c(O)cc1c4c23,-2,0,nt,499,27*
CCOc1ccc(NC(=O)COc2ccc(-n3cnnn3)cc2)cc1,-3,3,9,295,-5
C=CCOc1ccc(C2C(C(=O)c3ccc(C)o3)=C(O)C(=O)N2Cc2cccnc2)cc1 (configuration not stated),-1,2,-17,100,23*
CCC1(c2ccccc2)NC(=O)N(CC(=O)Nc2ccccc2C(=O)NC2CC2)C1=O (configuration not stated),-6,0,0,i,-6
CC(c1ccccc1)n1cc(C(=O)NCCCn2ccnc2)nn1 (configuration not stated),4,0,55*,162,-4
CC(=O)Nc1cncc(-c2cnn(CC(C)C)c2)n1,6,nt,nt,nt,nt
CC(=O)Nc1ccc(S(=O)(=O)N2CCN(c3cc(C)nc4ccccc34)CC2)cc1,0,1,-5,209,-3
COCCN(CCOC)S(=O)(=O)c1ccc(C(=O)Nc2nnc(COC)o2)cc1,-1,-1,6,476,-7
O=c1oc2ccccc2c(O)c1Cc1cc(Cl)c2cccnc2c1O,4,-2,11,307,16*
O=C(Nc1ccccn1)c1ccc([N+](=O)[O-])cc1Cl,0,-2,-8,543,-3
O=C(C1=C(O)C(=O)N(CCN2CCOCC2)C1c1cccc(Br)c1)c1cc2ccccc2o1 (configuration not stated),7,1,-39,69,19*
C=CCN(CC=C)Cc1c(O)ccc2c1oc(=O)c1ccccc12,-9,1,79*,134,1
CC(=O)c1ccc(N2CCN(C(=O)CNC(=O)c3ccc(Br)o3)CC2)cc1,-3,nt,nt,nt,nt
Cc1ccc(CNC(=O)COC(=O)Cc2ccc(-c3ccccc3)cc2)cc1,-4,-6,0,178,16*
Cc1c(C#N)c2n(c1C)CCCC(=O)N2,-1,nt,nt,nt,nt
Cn1nc(-c2ccc(Cl)cc2)nc2c(=O)n(C)c(=O)nc1-2,nt,12*,?,683,37*
Cc1ccccc1-c1ccc(=O)n(CC(=O)Nc2ccc(N3CCOCC3)cc2)n1,-7,2,57*,410,-5
O=C1C=C(c2c(O)ccc3ccccc23)c2ccccc2C1=O,15*,nt,nt,nt,nt
SMILES,HTR2A ag,PP5 inh,JMJD2C inh,T cell modulator,PP1 inh
CN(C(=O)c1ccc(NC(=O)C2CCN(C(=O)OC(C)(C)C)CC2)cc1)C1CCC1,-5,nt,-1,243,nt
COc1cc(F)ccc1S(=O)(=O)NCc1cccnc1,-4,-3,6,284,3
COc1cccc(CN2CCN(S(=O)(=O)c3ccc(Cl)s3)CC2)c1,-3,1,40,0.0*,2
CCOc1cc(/C=N/NC(=O)CNc2ccc(C)cc2)ccc1OC(=O)c1ccccc1,-6,2,-1,73,15*
Cc1c(C)c2cccnc2c2ncccc12,-4,5,1,338,16*
O=C(Nc1ccc(-c2nc3ccccc3[nH]2)cc1)c1ccc2c(c1)OCO2,1,2,-2,655,15*
Cc1nn(-c2ccccn2)c2nc(-c3cccs3)cc(C(=O)NCc3ccco3)c12,2,3,-11,187,17*
O=C1C(=O)N(CCCn2ccnc2)C(c2ccc([N+](=O)[O-])cc2)/C1=C(\O)c1ccc2c(c1)OCCO2 (configuration not stated),-3,5,12,0.0*,5
Cn1ccsc1=NC(=O)c1ccc(OC(F)(F)F)cc1,-2,3,-4,4,4
COc1ccc(C(C(=O)NCc2ccccc2)n2c(-c3ccccn3)nc3ccccc32)cc1 (configuration not stated),-6,nt,nt,nt,nt
